Reference: ChEMBL document CHEMBL1145185, “Novel inhibitors of human histone deacetylases: design, synthesis, enzyme inhibition, and cancer cell growth inhibition of SAHA-based non-hydroxamates” (J Med Chem, 2005)

Target: Histone deacetylase
Experiment: Inhibitory concentration against human histone deacetylase
Format: protein assay
Conditions: not given

| IC50 [µM] | Compound |
| --- | --- |
| > 100 | C#CCN(CC#C)CCCCCC(=O)Nc1ccccc1 |
| > 100 | C#CCNCCCCCC(=O)Nc1ccccc1 |
| > 100 | O=C(CO)NCCCCCC(=O)Nc1ccccc1 |
| 2.8 | O=CN(O)CCCCCCCC(=O)Nc1ccccc1 |
| > 100 | NCC(=O)NCCCCCC(=O)Nc1ccccc1 |
| > 100 | O=C(CCCCCCS(=O)(=O)NO)Nc1ccccc1 |
| > 100 | CSCCCCCCC(=O)Nc1ccccc1 |

| Compound | IC50 [µM] |
| --- | --- |
| O=C(CCCCCCS)Nc1nc2ccccc2s1 | 0.34 |
| CNC(=O)C(=O)CCCCCCC(=O)Nc1ccccc1 | 0.34 |

Same assay, conditions: read-out: IC50

| IC50 [µM] | Compound |
| --- | --- |
| 11 | SCCCCCCOc1ccccc1 |
| 0.36 | O=C(NCCCCCCS)c1ccccc1 |
| 0.61 | CN(C)c1ccc(C(=O)NCCCCCCS)cc1 |
| 1.1 | O=C(CCCCCCS)Nc1ccc(-c2ccccc2)cc1 |
| 0.62 | O=C(CCCCCCS)Nc1ccc(Oc2ccccc2)cc1 |
| 0.17 | O=C(CCCCCCS)Nc1nc(-c2ccccc2)cs1 |
| 1.2 | CN(C)c1ccc(NC(=O)CCCCCCS)cc1 |
| 0.1 | O=C(NCCCCCCS)c1cc2ccccc2[nH]1 |

| Compound | IC50 [µM] |
| --- | --- |
| O=C(CCCCCCS)Nc1cccc(Oc2ccccc2)c1 | 0.21 |
| O=C(CCCCCCS)Nc1cccnc1 | 0.11 |
| O=C(NCCCCCCS)c1ccc2ccccc2c1 | 0.085 |
| O=C(CCCCCCS)Nc1cccc(-c2ccccc2)c1 | 0.075 |

Tested on: not listed separately
Experiment: Effective Concentration of compound to inhibit the growth of human RXF-631L cells
Format: functional, cell-based
Conditions: not given

| Compound | EC50 [µM] |
| --- | --- |
| CC(C)C(=O)SCCCCCCC(=O)Nc1nc(-c2ccccc2)cs1 | 2.4 |

Tested on: NCI-H460
Experiment: Inhibition of human lung cancer NCI-H460 cell growth
Format: functional, cell-based
Conditions: not given
Method in brief: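 Cells seeded at 1500/well, 37 °C; after 24 h exposed to compounds at various concentrations in 10% FBS RPMI-1640, 37 °C, 5% CO₂, 48 h. Stained with 0.5 mg/mL methylene blue, room temperature, 30 min; dye dissolved in 3% aqueous HCl, absorbance at 660 nm. EC₅₀ reported as mean of at least two experiments.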

| EC50 [µM] | Compound |
| --- | --- |
| 8 | CC(C)C(=O)SCCCCCCC(=O)Nc1cnc2ccccc2c1 |
| 4.1 | CC(C)C(=O)SCCCCCCNC(=O)c1cc2ccccc2o1 |
| 27 | O=C(CCCCCCSC(=O)C1CC1)Nc1ccccc1 |
| > 50 | O=C(CCCCCCSSCCCCCCC(=O)Nc1ccccc1)Nc1ccccc1 |
| 25 | CC(C)(C)C(=O)OCSCCCCCCC(=O)Nc1ccccc1 |
| 9.5 | CC(C)C(=O)SCCCCCCC(=O)Nc1nc2ccccc2s1 |
| 36 | CC(=O)SCCCCCCC(=O)Nc1ccccc1 |
| 12 | CC(C)C(=O)SCCCCCCNC(=O)c1ccc2ccccc2c1 |
| 24 | O=C(CCCCCCSC(=O)c1ccc([N+](=O)[O-])cc1)Nc1ccccc1 |
| > 50 | CC(C)(C)C(=O)SCCCCCCC(=O)Nc1ccccc1 |
| 25 | CC(C)C(=O)SCCCCCCC(=O)Nc1cccc(Oc2ccccc2)c1 |
| 2.8 | CC(C)C(=O)SCCCCCCC(=O)Nc1cccc(-c2ccccc2)c1 |
| 28 | CCC(=O)SCCCCCCC(=O)Nc1ccccc1 |
| 12 | CC(C)C(=O)SCCCCCCNC(=O)c1cc2ccccc2[nH]1 |
| 21 | O=C(CCCCCCSC(=O)C1CCCC1)Nc1ccccc1 |
| 2.9 | CC(C)C(=O)SCCCCCCC(=O)Nc1cccnc1 |
| 22 | CCCC(=O)SCCCCCCC(=O)Nc1ccccc1 |

Target: Histone deacetylase (Homo sapiens) (UniProt Q13547+O15379+Q9UBN7+Q92769+Q9UQL6+Q8WUI4+Q9BY41+Q96DB2+P56524+Q9UKV0+Q969S8)
Conditions: at 100 µM

| inhibition [%] | Compound |
| --- | --- |
| 0 | C#CCN(CC#C)CCCCCC(=O)Nc1ccccc1 |
| 14 | C#CCNCCCCCC(=O)Nc1ccccc1 |
| 85 | CC(=O)SCCCCCCC(=O)Nc1ccccc1 |
| 14 | O=C(CCCCCCS(=O)(=O)NO)Nc1ccccc1 |
| 11 | CSCCCCCCC(=O)Nc1ccccc1 |
